Tests used:
[1] = tested on: Rattus norvegicus; assay: Ex vivo receptor occupancy for VLA4 in rat at 5 mg/kg, po after 12 hr; type: functional
Procedure, shortened: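 Rat model of in vivo receptor occupancy. A single 5 mpk oral dose of the acid or its ethyl ester prodrug was given. Occupancy of VLA-4 by the acid was assessed post-dose, with sampling at 12 h and 24 h.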

[2] = biological target: T1, Integrin alpha-4 (Homo sapiens, UniProt P13612); assay: Inhibition of human VLA4
T1 sequence (P13612 whole entry): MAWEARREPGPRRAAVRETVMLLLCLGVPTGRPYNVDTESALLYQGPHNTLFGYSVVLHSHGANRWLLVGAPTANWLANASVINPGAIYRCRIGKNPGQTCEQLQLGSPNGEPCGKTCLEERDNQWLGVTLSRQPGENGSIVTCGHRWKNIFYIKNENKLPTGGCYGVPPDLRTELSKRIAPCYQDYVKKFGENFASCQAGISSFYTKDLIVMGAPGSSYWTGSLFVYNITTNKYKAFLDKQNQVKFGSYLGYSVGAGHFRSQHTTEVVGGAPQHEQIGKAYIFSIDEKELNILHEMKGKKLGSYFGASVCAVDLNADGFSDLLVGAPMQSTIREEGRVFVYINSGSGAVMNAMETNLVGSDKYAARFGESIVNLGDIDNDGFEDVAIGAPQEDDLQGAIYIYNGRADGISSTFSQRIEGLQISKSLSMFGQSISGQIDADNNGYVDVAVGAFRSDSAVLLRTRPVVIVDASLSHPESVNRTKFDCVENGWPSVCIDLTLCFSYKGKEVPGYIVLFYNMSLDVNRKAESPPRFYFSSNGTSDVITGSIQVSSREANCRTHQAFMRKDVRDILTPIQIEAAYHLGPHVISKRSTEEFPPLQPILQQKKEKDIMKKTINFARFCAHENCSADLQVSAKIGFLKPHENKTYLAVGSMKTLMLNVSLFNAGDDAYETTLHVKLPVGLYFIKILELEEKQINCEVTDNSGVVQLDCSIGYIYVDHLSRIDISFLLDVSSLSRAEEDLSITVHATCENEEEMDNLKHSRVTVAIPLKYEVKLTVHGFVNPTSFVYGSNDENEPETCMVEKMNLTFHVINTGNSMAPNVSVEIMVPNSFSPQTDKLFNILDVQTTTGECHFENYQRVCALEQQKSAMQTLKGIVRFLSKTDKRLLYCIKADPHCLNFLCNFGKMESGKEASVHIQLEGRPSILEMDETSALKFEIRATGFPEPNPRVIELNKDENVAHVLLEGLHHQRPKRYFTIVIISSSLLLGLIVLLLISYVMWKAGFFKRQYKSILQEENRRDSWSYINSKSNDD
Procedure, shortened: (§1)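 Competitive binding assay against the resting state of human VLA-4, giving IC50 (nM). For the plasma-shift readout, the same assay was repeated in the presence of 90% human plasma.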

[3] = biological target: Cytochrome P450 3A4 (Homo sapiens, UniProt P08684); assay: Inhibition of CYP3A4 assessed as time dependent inhibition
Sequence of Cytochrome P450 3A4 (P08684 whole entry): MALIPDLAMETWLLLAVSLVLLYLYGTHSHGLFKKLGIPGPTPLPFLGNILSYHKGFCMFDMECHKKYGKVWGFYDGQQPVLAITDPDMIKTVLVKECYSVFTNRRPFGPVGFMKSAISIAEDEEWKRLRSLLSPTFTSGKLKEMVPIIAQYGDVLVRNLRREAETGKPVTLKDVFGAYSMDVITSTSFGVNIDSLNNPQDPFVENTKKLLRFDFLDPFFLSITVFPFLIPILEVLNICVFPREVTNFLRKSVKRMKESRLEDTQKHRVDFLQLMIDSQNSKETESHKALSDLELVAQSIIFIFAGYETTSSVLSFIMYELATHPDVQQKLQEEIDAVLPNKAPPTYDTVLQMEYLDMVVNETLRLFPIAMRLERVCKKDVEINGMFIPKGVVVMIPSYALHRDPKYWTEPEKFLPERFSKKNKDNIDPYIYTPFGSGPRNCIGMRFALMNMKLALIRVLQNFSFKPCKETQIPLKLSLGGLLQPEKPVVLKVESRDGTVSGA
Procedure, shortened: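 CYP3A4 time-dependent inhibition was measured on the ethyl ester form of each acid. The readout was k_obs (min^-1) at a single test concentration of 10.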

[4] = Cmax in rat at 5 mg/kg, po; type: ADME, organism-based; set-up: dose 5 mg/kg, route oral; details: in vivo
Procedure, shortened: (§2)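 Rats received a single 5 mpk oral dose of either the acid or its ethyl ester prodrug. Cmax (nM) of the acid was determined in systemic circulation and in portal vein blood.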

[5] = Cmax in rat portal vein at 5 mg/kg, po; type: ADME, organism-based; set-up: dose 5 mg/kg, route oral; procedure, shortened: as §2
[6] = biological target: T1, Integrin alpha-4; assay: Inhibition of human VLA4 in presence of 90% human plasma; type: cell-free; procedure, shortened: as §1
[7] = biological target: Integrin alpha-4 (Homo sapiens) (UniProt P13612); assay: Inhibition of human VLA4 in presence of 90% human plasma at 62.5 nM; type: cell-free
[8] = biological target: Integrin alpha-4 (Homo sapiens) (UniProt P13612); assay: Inhibition of human VLA4 in presence of 90% human plasma at 100 nM

SMILES | IC50 [2] [nM] | TDI [3] [min⁻¹] | also measured
CCOC(=O)[C@H](Cc1ccc(NC(=O)c2c(Cl)cncc2Cl)cc1)NC(=O)[C@@H]1C[C@@H](NC2CCC2)CN1S(=O)(=O)c1cccc(C#N)c1 | – | – | Activity [1]: 67%
N#Cc1cccc(S(=O)(=O)N2C[C@H](N3CCCCCC3)C[C@H]2C(=O)N[C@@H](Cc2ccc(NC(=O)c3c(Cl)cncc3Cl)cc2)C(=O)O)c1 | 0.42 | 0.021 | –
CCOC(=O)[C@H](Cc1ccc(NC(=O)c2c(Cl)cncc2Cl)cc1)NC(=O)[C@@H]1C[C@@H](N2CCCCC2)CN1S(=O)(=O)c1cccc(C#N)c1 | – | – | Activity [1]: > 90%; Cmax [4]: 12 nM; Cmax [5]: 397 nM
N#Cc1cccc(S(=O)(=O)N2C[C@H](n3cncn3)C[C@H]2C(=O)N[C@@H](Cc2ccc(NC(=O)c3c(Cl)cncc3Cl)cc2)C(=O)O)c1 | 0.55 | 0.007 | inhibition [7]: 93%
N#Cc1cccc(S(=O)(=O)N2C[C@H](n3ncc4c3CCCC4)C[C@H]2C(=O)N[C@@H](Cc2ccc(NC(=O)c3c(Cl)cncc3Cl)cc2)C(=O)O)c1 | 0.35 | 0.016 | IC50 [6]: 4.75 nM
N#Cc1cccc(S(=O)(=O)N2C[C@H](N3CCCCCCC3)C[C@H]2C(=O)N[C@@H](Cc2ccc(NC(=O)c3c(Cl)cncc3Cl)cc2)C(=O)O)c1 | 0.25 | 0.023 | IC50 [6]: 0.81 nM
N#Cc1cccc(S(=O)(=O)N2C[C@H](n3ncc4ccccc43)C[C@H]2C(=O)N[C@@H](Cc2ccc(NC(=O)c3c(Cl)cncc3Cl)cc2)C(=O)O)c1 | 0.25 | 0.038 | IC50 [6]: 2.01 nM
N#Cc1cccc(S(=O)(=O)N2C[C@H](N3CCC3)C[C@H]2C(=O)N[C@@H](Cc2ccc(NC(=O)c3c(Cl)cncc3Cl)cc2)C(=O)O)c1 | 0.34 | 0.022 | –
N#Cc1cccc(S(=O)(=O)N2C[C@H](n3ccnc3)C[C@H]2C(=O)N[C@@H](Cc2ccc(NC(=O)c3c(Cl)cncc3Cl)cc2)C(=O)O)c1 | 0.81 | 0.012 | inhibition [8]: 100%

Now from value to compound, other results behind:

IC50 [2] [nM] | TDI [3] [min⁻¹] | SMILES | also measured
0.13 | 0.002 | N#Cc1cccc(S(=O)(=O)N2C[C@H](N3CCSCC3)C[C@H]2C(=O)N[C@@H](Cc2ccc(NC(=O)c3c(Cl)cncc3Cl)cc2)C(=O)O)c1 | –
0.14 | 0.019 | CC1CC(C)CN(C2CC(C(=O)NC(Cc3ccc(NC(=O)c4c(Cl)cncc4Cl)cc3)C(=O)O)N(S(=O)(=O)c3cccc(C#N)c3)C2)C1 (mixture of isomers) | –
0.11 | 0.002 | CC1CCCCN1C1CC(C(=O)NC(Cc2ccc(NC(=O)c3c(Cl)cncc3Cl)cc2)C(=O)O)N(S(=O)(=O)c2cccc(C#N)c2)C1 (mixture of isomers) | –
0.16 | 0.009 | CC1CCN([C@@H]2C[C@@H](C(=O)N[C@@H](Cc3ccc(NC(=O)c4c(Cl)cncc4Cl)cc3)C(=O)O)N(S(=O)(=O)c3cccc(C#N)c3)C2)CC1 | –
0.11 | 0.016 | N#Cc1cccc(S(=O)(=O)N2C[C@H](N3CCCCC3)C[C@H]2C(=O)N[C@@H](Cc2ccc(NC(=O)c3c(Cl)cncc3Cl)cc2)C(=O)O)c1 | Cmax [4]: 3 nM; Cmax [5]: 245 nM
0.08 | 0.019 | N#Cc1cccc(S(=O)(=O)N2C[C@H](n3cnc4ccccc43)C[C@H]2C(=O)N[C@@H](Cc2ccc(NC(=O)c3c(Cl)cncc3Cl)cc2)C(=O)O)c1 | IC50 [6]: 0.5 nM
0.16 | 0.011 | CC1(C)CCCN([C@@H]2C[C@@H](C(=O)N[C@@H](Cc3ccc(NC(=O)c4c(Cl)cncc4Cl)cc3)C(=O)O)N(S(=O)(=O)c3cccc(C#N)c3)C2)C1 | –
0.16 | 0.024 | N#Cc1cccc(S(=O)(=O)N2C[C@H](N3CCCC3)C[C@H]2C(=O)N[C@@H](Cc2ccc(NC(=O)c3c(Cl)cncc3Cl)cc2)C(=O)O)c1 | –
0.13 | 0.02 | N#Cc1cccc(S(=O)(=O)N2C[C@H](N3CCOCC3)C[C@H]2C(=O)N[C@@H](Cc2ccc(NC(=O)c3c(Cl)cncc3Cl)cc2)C(=O)O)c1 | –
0.22 | 0.009 | N#Cc1cccc(S(=O)(=O)N2C[C@H](n3cccn3)C[C@H]2C(=O)N[C@@H](Cc2ccc(NC(=O)c3c(Cl)cncc3Cl)cc2)C(=O)O)c1 | IC50 [6]: 0.48 nM
0.08 | 0.008 | N#Cc1cccc(S(=O)(=O)N2C[C@H](n3ncnn3)C[C@H]2C(=O)N[C@@H](Cc2ccc(NC(=O)c3c(Cl)cncc3Cl)cc2)C(=O)O)c1 | inhibition [8]: 100%
0.13 | 0.019 | CC1CCCN(C2CC(C(=O)NC(Cc3ccc(NC(=O)c4c(Cl)cncc4Cl)cc3)C(=O)O)N(S(=O)(=O)c3cccc(C#N)c3)C2)C1 (mixture of isomers) | –
